Measured values from PubChem BioAssay AID651950 (The Scripps Research Institute Molecular Screening Center, 2012).
Unmarked numbers belong to inactive results. Calls of active or inactive are those of the source. The rule behind the calls is not given here.

test: Hsp70 transcriptional activators, SAR follow-up, cell-based, HeLa, Hsp70 promoter luciferase, luminescence (AID 651950); settings: HeLa hsp70.1pr-luc reporter; at 99 µM (top of the series)
Method in brief: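 Read-out: % activation relative to DMSO and MG132 controls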

| Structure (SMILES) | activation |
| --- | --- |
| O=C1NC(=O)N(Cc2ccccc2)C(=O)/C1=C/C=C/c1ccccc1 | -1.2% (active) |
| O=C1NC(=O)C(=C/C=C/c2ccc(Cl)cc2)C(=O)N1 | -1.1% (active) |
| COc1ccc(/C=C/C=C2C(=O)NC(=O)NC2=O)cc1 | -1.7% (active) |
| O=C1NC(=O)C(=C/C=C/c2ccco2)C(=O)N1 | -0.7% (active) |
| O=C1NC(=O)C(=C/C=C/c2ccc(Br)cc2)C(=O)N1 | -0.8% (active) |
| O=C1NC(=O)C(=C/C=C/c2cccnc2)C(=O)N1 | 22.5% |
| CN(C)c1ccc(/C=C/C=C2C(=O)NC(=O)NC2=O)cc1 | 0.4% |
| O=C1NC(=O)C(=C/C=C/c2ccc([N+](=O)[O-])cc2)C(=O)N1 | -1.1% (active) |
| C=CCN1C(=O)NC(=O)/C(=C/C=C/c2ccccc2)C1=O | -1.7% (active) |
